Reference: ChEMBL document CHEMBL1155635, “New cytotoxic sesquiterpenes from the gorgonian Isis hippuris” (2000)
≈ marks a conversion by molar mass, not a printed value.

What was measured:
Assay type in all cases: functional
HT-29 = assay: Cytotoxicity against human HT29 cells by MTT method; conditions: for EC50: Homo sapiens, HT-29, read-out: ED50 (the source's name)
Procedure, shortened: (§1)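 Modified MTT colorimetric assay. P-388 cells were a gift from an outside laboratory; A549 and HT-29 came from ATCC. Cells were treated at eight concentrations of pure compound, 50 to 5 × 10-6 µg/mL. Growth was expressed as percent of control incubations, run in triplicate. ED50 is the dose inhibiting cell growth by 50%.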

A549 = assay: Cytotoxicity against human A549 cells by MTT method; conditions: read-out: ED50 (the source's name); procedure, shortened: as §1
P388 = assay: Cytotoxicity against mouse P388 cells by MTT method; conditions: for EC50: Mus musculus, P388, read-out: ED50 (the source's name); procedure, shortened: as §1

C[C@H]1CC[C@H]2[C@@H]3CC(=O)[C@H](C)[C@@]13CC2(C)C [SUBEROSANONE]
ED50 (HT-29): <5 ×10⁻⁶ ug/ml
EC50 (A549): 0.036 µg/mL (≈ 0.163 µM)
ED50 (P388): <5 ×10⁻⁶ ug/ml

C=C1[C@H](OC(C)=O)C[C@H]2[C@@H]3CC[C@H](C)[C@]12CC3(C)C [SUBEROSENOL B ACETATE]
EC50 (HT-29): 0.005 µg/mL
EC50 (A549): 0.36 µg/mL
EC50 (P388): 0.074 µg/mL

C=C1[C@@H](OC(C)=O)C[C@H]2[C@@H]3CC[C@H](C)[C@]12CC3(C)C [SUBEROSENOL A ACETATE]
ED50 (HT-29): 3.6 ×10⁻⁴ ug/ml
EC50 (A549): 0.08 µg/mL
EC50 (P388): 0.0076 µg/mL

C=C1[C@@H](O)C[C@H]2[C@@H]3CC[C@H](C)[C@]12CC3(C)C [SUBEROSENOL A]
ED50 (HT-29): <5 ×10⁻⁶ ug/ml
EC50 (A549): 0.0051 µg/mL (≈ 0.0231 µM)
ED50 (P388): <5 ×10⁻⁶ ug/ml

C[C@@H]1CC(=O)[C@@]23[C@@H](C)C(C(=O)O)=C[C@]2(C)CC[C@@H]13 [SUBERGORGIC ACID]
EC50 (HT-29): > 50 µg/mL
EC50 (A549): > 50 µg/mL
EC50 (P388): 13.3 µg/mL (≈ 53.6 µM)

C=C1[C@H](O)C[C@H]2[C@@H]3CC[C@H](C)[C@]12CC3(C)C [SUBEROSENOL B]
EC50 (HT-29): 2.1 µg/mL (≈ 9.53 µM)
EC50 (A549): 0.2 µg/mL (≈ 0.908 µM)
EC50 (P388): 3.4 µg/mL (≈ 15.4 µM)
